Data published in ChEMBL document CHEMBL1125251, “4'-Hydroxy-3-methoxyflavones with potent antipicornavirus activity” (J Med Chem, 1991).
Values after ≈ are worked out from the molar mass of the structure shown. Active and inactive are the calls of the source. No cut-off for these calls is given here.

What was measured:
[1] = system: Enterovirus C; assay: Minimal dose which produces titer reduction at 10 ug/mL (mD RF10e3); assay type: functional
[2] = system: Enterovirus C; assay: Minimum drug concentration at which 99% of the polio virus is inhibited; assay type: functional
How it was run: (§1)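 Poliovirus type 1 Brunhilde 1A/S3 in Vero monolayers. Serial 10-fold virus dilutions adsorbed 1 h at 37 °C, then serial 2-fold compound dilutions were added. Incubated at 37 °C and scored for CPE by light microscopy, with a 3-day readout. Titer reduction is control/treated TCD50/mL. ED99 is the minimum concentration inhibiting 99% of virus. Virus, cell and compound controls were included.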

[3] = system: Human rhinovirus sp.; assay: Cytotoxic dose at which 50% growth of normal cells is inhibited against rhino virus infection.; assay type: functional
How it was run: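 Human skin fibroblasts, 10⁶ cells per flask, given serial 2-fold dilutions in quadruplicate in M-199 with 6% newborn calf serum and held 6 days at 37 °C. Cells were trypsinized, counted in a chamber and reseeded with compound over five repeat cycles. CyD50 = lowest concentration at least doubling cell generation time relative to untreated control.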

[4] = Therapeutic Index measured as the ratio of CyD50 (rhino) / ED99 (rhino) values.; settings: read-out: Therapeutic index 99
How it was run: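 TI99 = CyD50/ED99 for rhinovirus 15. ED99 came from end-point titration in human skin fibroblasts at 33 °C over 7 days. CyD50 came from fibroblast growth: 10⁶ cells were given serial 2-fold compound dilutions in quadruplicate for 6 days at 37 °C, then counted and reseeded, repeated five times. Generation time was calculated per concentration.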

[5] = system: Human rhinovirus sp.; assay: Minimum drug concentration at which 99% of the rhino virus is inhibited.; assay type: functional
How it was run: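 End-point titration with rhinovirus type 15 on human skin fibroblast monolayers. Cells were infected with serial 10-fold virus dilutions and allowed 1 h adsorption at 37 °C. Serial 2-fold compound dilutions were then added and plates incubated at 33 °C. CPE was read daily by light microscopy for at least 1 week, titres as TCD50/mL. ED99 = minimum concentration inhibiting 99% of virus.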

[6] = system: Enterovirus C; assay: The ratio of the poliovirus viral titer of the virus control (reduction factor) to the viral titer in the presence of the maximal non-toxic dose (RF MNTD); assay type: functional; how it was run: as §1
[7] = Cytotoxic dose at which 50% growth of normal cells is inhibited; assay type: cell-based; settings: chlorocebus sabaeus, Vero cells; read-out: CyD50
How it was run: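 Cell-growth cytotoxicity in Vero cells or human skin fibroblasts. Serial 2-fold dilutions in M-199 with 6% newborn calf serum were added in quadruplicate to 10⁶ cells and held 6 days at 37 °C. Cells were trypsinized, counted and reseeded with compound, repeated five times. Generation time was calculated per concentration. CyD50 = lowest concentration at least doubling generation time versus untreated cells.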

[8] = Therapeutic Index measured as the ratio of CyD50(polio) / ED99(polio) values; assay type: organism-based; settings: enterovirus c; read-out: Therapeutic index 99
How it was run: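 TI99 = CyD50/ED99 for poliovirus. ED99 came from end-point titration in Vero cells at 37 °C over 3 days. CyD50 came from Vero cell growth: 10⁶ cells were given serial 2-fold compound dilutions in quadruplicate for 6 days at 37 °C, then trypsinized, counted and reseeded, repeated five times. Generation time was calculated per concentration.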

[9] = system: Enterovirus C; assay: Maximal non-toxic dose (MNTD) that shows antiviral activity.; assay type: functional
How it was run: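 End-point titration. Poliovirus type 1 Brunhilde was run in Vero cells at 37 °C with a 3-day read. Rhinovirus 15 was run in human skin fibroblasts at 33 °C with a 7-day read. Monolayers got serial 10-fold virus dilutions and adsorbed 1 h at 37 °C, then serial 2-fold compound dilutions (DMSO stock in maintenance medium). CPE was read by light microscopy. RF = control titer (TCD50/mL) / titer at maximal nontoxic dose.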

[10] = system: Enterovirus C; assay: Minimum drug concentration at which 99% of the polio virus is inhibited; NA= Not active; assay type: functional, organism-based; how it was run: as §1
[11] = system: Enterovirus C; assay: Minimum drug concentration at which 99% of the polio virus is inhibited; NA= not active; assay type: functional, organism-based; how it was run: as §1

SMILES | Minimal dose [1] [µg/mL] | ED99 [2] [µg/mL] | CyD50 [3] [µg/mL] | selectivity ratio [4] | ED99 [5] [µg/mL] | Reduction factor [6] | CC50 [7] [µg/mL] | selectivity ratio [8] | Max non-toxic dose [9] [µg/mL] | ED99 [10] | ED99 [11]
COc1cc(O)c2c(=O)c(OC)c(-c3ccc(O)c(O)c3)oc2c1OC | 0.5 | 0.2 | 20 | 10 | 2 | 100000 | > 5 | 25 | 10 |  | 
COc1ccc2c(=O)c(OC)c(-c3ccc(O)cc3)oc2c1 | 2.5 | 2.5 | >50 | > 5 | 10 |  | > 50 | > 20 | 50 |  | 
COc1c(-c2ccc(O)cc2)oc2ccc([N+](=O)[O-])cc2c1=O |  |  |  |  |  |  | > 0.1 |  | 50 | inactive | 
COc1cc(O)c2c(=O)c(OC)c(-c3ccc(O)cc3)oc2c1OC | 0.3 | 0.25 | >100 | > 200 | 0.5 | 1000000 | > 100 | 400 | 25 |  | 
COc1c(-c2ccc(O)cc2)oc2cc(I)ccc2c1=O | 10 | 4 | 20 |  | <1000 | 10000 | 20 (≈ 50.7 µM) | 5 | 10 |  | 
COc1c(-c2ccc(Cl)cc2)oc2ccc(Cl)cc2c1=O |  |  |  |  |  | 1 | 20 (≈ 62.3 µM) |  | 25 |  | inactive
COc1ccc(-c2oc3cc(Cl)ccc3c(=O)c2OC)cc1 |  |  |  |  |  | 1 | > 200 |  | 100 |  | inactive
COc1c(-c2ccc(O)cc2)oc2cc(Cl)ccc2c1=O | 20 | 7 | 100 | 4 | 25 | 10000 | 100 (≈ 330 µM) | 14.3 | 100 |  | 
COc1cc2oc(-c3ccc(O)cc3)c(OC)c(=O)c2c(O)c1OC [PENDULETIN] | 0.1 | 0.2 | 10 | 1 | 10 | 1000000 | 100 (≈ 290 µM) | 500 | 100 |  | 
COc1c(-c2ccc(O)cc2)oc2cc(C)ccc2c1=O | 4 | 2 | 25 | 1 | 25 |  | 25 (≈ 88.6 µM) | 12.5 | 25 |  | 
COc1c(-c2ccc(O)cc2)oc2ccc(C(C)C)cc2c1=O |  | 5 | 10 | 1 | 10 |  | 10 (≈ 32.2 µM) | 2 | 5 |  | 
COc1cc(O)c2c(=O)c(OC)c(-c3ccc(O)cc3)oc2c1 [KUMATAKENIN] | 0.3 | 0.3 | 100 | 40 | 2.5 | 1000000 | 100 (≈ 318 µM) | 333 | 100 |  | 
COc1c(-c2ccc(O)cc2)oc2ccc(O)cc2c1=O | 5 | 2 | 15 | 1.5 | 10 |  | 3 (≈ 10.6 µM) | 1.5 | 10 |  | 
COc1c(-c2ccc(O)cc2)oc2cc(O)cc(C)c2c1=O | 0.05 | 0.1 | 15 | 15 | 1 | 100000 | 15 (≈ 50.3 µM) | 150 | 10 |  | 
COc1ccc(-c2oc3ccc(Cl)cc3c(=O)c2OC)cc1 |  |  |  |  |  | 1 | 20 (≈ 63.1 µM) |  | 25 |  | inactive
COc1c(-c2ccc(O)cc2)oc2cc(O)ccc2c1=O | 4 | 1 | 25 | 1 | 25 |  | 15 (≈ 52.8 µM) | 15 | 5 |  | 
COc1c(-c2ccc(O)cc2)oc2cccc(OC)c2c1=O | 5 | 10 | 150 | 10 | 15 |  | 150 (≈ 503 µM) | 15 | 10 |  | 
COc1cc(OC)c2c(=O)c(OC)c(-c3ccc(O)cc3)oc2c1 | 5 | 10 | 100 | 5 | 20 | 100000 | 100 (≈ 305 µM) | 10 | 100 |  | 
COc1c(-c2ccc(Cl)cc2)oc2cc(Cl)ccc2c1=O |  |  |  |  |  | 1 | 20 (≈ 62.3 µM) |  | 25 |  | inactive
COc1c(-c2ccc(O)cc2)oc2cccc(O)c2c1=O | 1.5 | 0.5 | 5 | 5 | 1 | 10000 | 25 (≈ 87.9 µM) | 50 | 5 |  | 
